The source of these data is ChEMBL document CHEMBL2203168, “Amine linked flavonoid dimers as modulators for P-glycoprotein-based multidrug resistance: structure-activity relationship and mechanism of modulation” (J Med Chem, 2012).

Data set [1] in a line: Reversal of P-gp-mediated vinblastin-resistance in human LCC6MDR cells after 5 days by MTS assay. It is filed as cell-based. To be noted: 120 h.
The nature of data set [2]: Cytotoxicity against human LCC-6 cells after 72 hrs. To be noted: LCC-6, 72 h. The data set is classed as functional, cell-based. A digest of the protocol: (§1)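 Cells seeded at 1 × 10⁴ per well in supplemented DMEM and given graded doses of dimer for 72 h at 37 °C, 5% CO₂. Survival measured and IC50 derived. N = 1–3 independent experiments, mean ± SEM.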
Data set [3] has as its system MDR. Put plainly: Cytotoxicity against human MDA435/LCC6MDR cells expressing MDR after 72 hrs. The data set is classed as functional, cell-based. The procedure, abridged: as §1
Data set [4] can be described thus: Reversal of P-gp-mediated doxorubicin-resistance in human LCC6MDR cells after 5 days by MTS assay. The data set is classed as cell-based. To be noted: 120 h. For orientation: Formazan colour is commonly taken as a measure of viable cells.
The test system of data set [5] is L929. Put plainly: Cytotoxicity against mouse L929 cells after 72 hrs. The data set is classed as cell-based. The note with it: L929, 72 h. A digest of the protocol:
as §1

The species entered for data set [6] is Homo sapiens. Description: Reduction in P-gp-mediated drug uptake in human MDA435/LCC6MDR cells at 100 uM for 120 mins by HPLC analysis relative to parental cells. It is filed as cell-based. The procedure, abridged: (§2)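 7.5 × 10⁶ LCC6 or LCC6MDR cells in 5 mL DMEM incubated with compound at 10 or 100 μM for 120 min at 37 °C. Cells washed, lysed by freeze–thaw in acetonitrile with 20% formic acid, and processed. Compound quantified by normal-phase HPLC-UV at 315 nm against a chloroform calibration curve of 0.25–25 μg/mL. N = 1–2.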

The species entered for data set [7] is Homo sapiens. Description: Inhibition of P-gp-mediated paclitaxel resistance in human LCC6MDR cells assessed as fold decrease in paclitaxel IC50 for cytotoxic activity at 1 uM after 5 days by MTS assay relative to parental cells. It is filed as cell-based.
For data set [8], the target named is T1, ATP-dependent translocase ABCB1 (Homo sapiens, UniProt P08183). Description: Competitive inhibition of P-gp overexpressed in human MDA435/LCC6MDR cells assessed as accumulation of doxorubicin by Dixon plot analysis. It is filed as cell-based.
T1 sequence (P08183 whole entry): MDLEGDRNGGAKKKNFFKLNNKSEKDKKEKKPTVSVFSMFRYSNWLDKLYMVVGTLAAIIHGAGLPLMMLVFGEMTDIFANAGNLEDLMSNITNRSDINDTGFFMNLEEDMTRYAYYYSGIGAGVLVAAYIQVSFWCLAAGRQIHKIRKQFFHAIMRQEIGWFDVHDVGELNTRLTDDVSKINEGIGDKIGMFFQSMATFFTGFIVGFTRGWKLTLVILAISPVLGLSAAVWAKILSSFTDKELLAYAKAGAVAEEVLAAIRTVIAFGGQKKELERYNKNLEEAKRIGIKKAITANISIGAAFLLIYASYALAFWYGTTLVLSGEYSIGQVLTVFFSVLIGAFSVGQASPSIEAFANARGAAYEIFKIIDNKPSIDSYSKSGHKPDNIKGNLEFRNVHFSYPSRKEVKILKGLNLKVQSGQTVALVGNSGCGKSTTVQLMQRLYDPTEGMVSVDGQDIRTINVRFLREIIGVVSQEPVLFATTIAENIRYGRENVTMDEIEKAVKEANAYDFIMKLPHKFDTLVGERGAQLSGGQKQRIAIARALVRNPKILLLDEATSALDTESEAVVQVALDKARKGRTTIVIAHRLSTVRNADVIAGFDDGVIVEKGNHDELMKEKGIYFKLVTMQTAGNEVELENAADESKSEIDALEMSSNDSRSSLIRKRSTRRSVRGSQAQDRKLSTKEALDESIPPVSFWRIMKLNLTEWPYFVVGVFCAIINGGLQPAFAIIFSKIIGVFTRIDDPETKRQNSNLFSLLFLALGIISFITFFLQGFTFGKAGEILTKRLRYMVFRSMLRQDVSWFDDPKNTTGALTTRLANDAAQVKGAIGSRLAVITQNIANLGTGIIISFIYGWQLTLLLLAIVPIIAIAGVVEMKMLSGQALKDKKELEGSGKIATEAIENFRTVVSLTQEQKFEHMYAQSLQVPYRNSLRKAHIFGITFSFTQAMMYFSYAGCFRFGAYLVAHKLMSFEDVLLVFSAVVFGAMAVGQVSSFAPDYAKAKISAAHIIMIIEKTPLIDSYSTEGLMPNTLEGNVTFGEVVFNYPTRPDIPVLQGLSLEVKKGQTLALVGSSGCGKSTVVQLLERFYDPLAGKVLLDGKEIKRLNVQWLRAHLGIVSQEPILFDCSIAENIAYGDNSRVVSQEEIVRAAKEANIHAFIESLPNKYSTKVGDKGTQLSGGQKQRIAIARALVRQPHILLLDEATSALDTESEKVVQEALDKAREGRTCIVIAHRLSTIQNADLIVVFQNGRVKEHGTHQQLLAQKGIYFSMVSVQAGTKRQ
In data set [9] the target is P-gp (ABCB1) (Homo sapiens, UniProt P08183). Put plainly: Increase in human P-gp ATPase activity at 200 uM by luciferase assay relative to basal level. The note with it: read-out: FC. The procedure, abridged:
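Human P-gp membrane fraction (about 25 μg) incubated with compound at 200 μM, 0.5% DMSO basal or 100 μM vanadate. Reaction started with 5 mM MgATP, 1 h at 37 °C. Remaining ATP read by luciferase luminescence after 20 min at room temperature. Activity normalized to basal and given as stimulation fold. N = 2.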

For data set [10], the target named is T1, ATP-dependent translocase ABCB1. Description: Inhibition of P-gp overexpressed in human MDA435/LCC6MDR cells assessed as accumulation of doxorubicin after 150 mins by fluorescence spectrophotometric analysis. To be noted: 2.5 h. It is filed as cell-based. A digest of the protocol:
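1 × 10⁶ LCC6MDR or LCC6 cells incubated with 20 μM DOX and graded modulator for 150 min at 37 °C, with 0.4% DMSO as negative control. Cells washed and lysed in 0.75 M HCl, 0.2% Triton X-100 in isopropanol. DOX fluorescence read at ex 460/em 610 nm. N = 2–5.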

Data set [11] in a line: Reversal of P-gp-mediated mitoxantrone-resistance in human LCC6MDR cells after 5 days by MTS assay. It is filed as cell-based. To be noted: 120 h.
The species named for data set [12] is Homo sapiens. Description: Inhibition of P-gp-mediated paclitaxel resistance in human LCC6MDR cells assessed as fold decrease in paclitaxel IC50 for cytotoxic activity at 0.5 uM after 5 days by MTS assay relative to parental cells. The data set is classed as cell-based.
Data set [13] deals with T2, Broad substrate specificity ATP-binding cassette transporter ABCG2 (Homo sapiens, UniProt Q9UNQ0).
T2 sequence (Q9UNQ0 whole entry): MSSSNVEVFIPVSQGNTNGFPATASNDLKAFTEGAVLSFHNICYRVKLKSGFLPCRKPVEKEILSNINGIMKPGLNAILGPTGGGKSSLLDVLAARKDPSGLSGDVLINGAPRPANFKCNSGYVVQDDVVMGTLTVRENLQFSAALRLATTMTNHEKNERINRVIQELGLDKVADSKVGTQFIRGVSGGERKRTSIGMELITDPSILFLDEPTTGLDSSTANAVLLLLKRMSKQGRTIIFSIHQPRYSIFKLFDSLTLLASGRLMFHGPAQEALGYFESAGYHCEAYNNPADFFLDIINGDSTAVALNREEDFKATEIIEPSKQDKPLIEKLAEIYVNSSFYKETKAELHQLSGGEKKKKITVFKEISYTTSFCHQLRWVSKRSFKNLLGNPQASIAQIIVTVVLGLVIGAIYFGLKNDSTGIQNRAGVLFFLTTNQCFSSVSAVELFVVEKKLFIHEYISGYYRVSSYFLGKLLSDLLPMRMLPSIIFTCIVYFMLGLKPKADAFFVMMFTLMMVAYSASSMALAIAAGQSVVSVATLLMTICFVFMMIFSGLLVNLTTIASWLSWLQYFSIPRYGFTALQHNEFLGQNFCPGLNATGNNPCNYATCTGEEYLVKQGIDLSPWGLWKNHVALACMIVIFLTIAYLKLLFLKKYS
Description: Inhibition of BCRP-mediated topotecan resistance in human HEK293/R2 cells assessed as fold decrease in topotecan IC50 for cytotoxic activity at 0.5 uM after 5 days by MTS assay relative to parental cell. The data set is classed as cell-based. To be noted: hek293/r2, 120 h. The procedure, abridged:
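Viability read by MTS. Topotecan IC50 taken from dose-response curves. Fold change = IC50 without modulator / IC50 with modulator. Parental HEK293/pcDNA3.1 tested for reference. N = 2−4 independent experiments, mean ± SEM.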

Data set [14] can be described thus: Reversal of P-gp-mediated daunorubicin-resistance in human LCC6MDR cells after 5 days by MTS assay. It is filed as cell-based. To be noted: 120 h.
For data set [15], the target named is T1, ATP-dependent translocase ABCB1. Put plainly: Competitive inhibition of P-gp overexpressed in human MDA435/LCC6MDR cells assessed as accumulation of doxorubicin by Lineweaver-Burk plot analysis. The data set is classed as cell-based.
The species entered for data set [16] is Homo sapiens. Put plainly: Reduction in P-gp-mediated drug uptake in human MDA435/LCC6MDR cells at 10 uM for 120 mins by HPLC analysis relative to parental cells. It is filed as cell-based. The procedure, abridged:
as §2

Data set [17] is described as follows: Reversal of P-gp-mediated paclitaxel-resistance in human LCC6MDR cells after 5 days by MTS assay. It is filed as cell-based. The note with it: 120 h.
Data set [18] can be described thus: Reversal of P-gp-mediated vincristine-resistance in human LCC6MDR cells after 5 days by MTS assay. The data set is classed as cell-based. The note with it: 120 h.
The nature of data set [19]: Therapeutic index, ratio of IC50 for L929 cells to EC50 for reversing paclitaxel resistance in human MDA435/LCC6MDR cells. The note with it: L929 cells (IC50) and MDA435/LCC6MDR cells (EC50). It is filed as cell-based.
Data set [20] has as its target Multidrug resistance-associated protein 1 (Homo sapiens, UniProt P33527). Put plainly: Inhibition of MRP1-mediated doxorubicin resistance in human 2008/MRP1 cells assessed as fold decrease in doxorubicin IC50 for cytotoxic activity at 0.5 uM after 5 days by MTS assay relative to parental cell. The data set is classed as cell-based. To be noted: 2008/mrp1, 120 h.

pEC50, pIC50, pKi: −log10 of the molar value. In brackets after ≈: the same amount, converted by molar mass.

Sequence of P-gp (ABCB1) (P08183 whole entry): as the sequence (P08183 whole entry) above
Sequence of Multidrug resistance-associated protein 1 (P33527 whole entry): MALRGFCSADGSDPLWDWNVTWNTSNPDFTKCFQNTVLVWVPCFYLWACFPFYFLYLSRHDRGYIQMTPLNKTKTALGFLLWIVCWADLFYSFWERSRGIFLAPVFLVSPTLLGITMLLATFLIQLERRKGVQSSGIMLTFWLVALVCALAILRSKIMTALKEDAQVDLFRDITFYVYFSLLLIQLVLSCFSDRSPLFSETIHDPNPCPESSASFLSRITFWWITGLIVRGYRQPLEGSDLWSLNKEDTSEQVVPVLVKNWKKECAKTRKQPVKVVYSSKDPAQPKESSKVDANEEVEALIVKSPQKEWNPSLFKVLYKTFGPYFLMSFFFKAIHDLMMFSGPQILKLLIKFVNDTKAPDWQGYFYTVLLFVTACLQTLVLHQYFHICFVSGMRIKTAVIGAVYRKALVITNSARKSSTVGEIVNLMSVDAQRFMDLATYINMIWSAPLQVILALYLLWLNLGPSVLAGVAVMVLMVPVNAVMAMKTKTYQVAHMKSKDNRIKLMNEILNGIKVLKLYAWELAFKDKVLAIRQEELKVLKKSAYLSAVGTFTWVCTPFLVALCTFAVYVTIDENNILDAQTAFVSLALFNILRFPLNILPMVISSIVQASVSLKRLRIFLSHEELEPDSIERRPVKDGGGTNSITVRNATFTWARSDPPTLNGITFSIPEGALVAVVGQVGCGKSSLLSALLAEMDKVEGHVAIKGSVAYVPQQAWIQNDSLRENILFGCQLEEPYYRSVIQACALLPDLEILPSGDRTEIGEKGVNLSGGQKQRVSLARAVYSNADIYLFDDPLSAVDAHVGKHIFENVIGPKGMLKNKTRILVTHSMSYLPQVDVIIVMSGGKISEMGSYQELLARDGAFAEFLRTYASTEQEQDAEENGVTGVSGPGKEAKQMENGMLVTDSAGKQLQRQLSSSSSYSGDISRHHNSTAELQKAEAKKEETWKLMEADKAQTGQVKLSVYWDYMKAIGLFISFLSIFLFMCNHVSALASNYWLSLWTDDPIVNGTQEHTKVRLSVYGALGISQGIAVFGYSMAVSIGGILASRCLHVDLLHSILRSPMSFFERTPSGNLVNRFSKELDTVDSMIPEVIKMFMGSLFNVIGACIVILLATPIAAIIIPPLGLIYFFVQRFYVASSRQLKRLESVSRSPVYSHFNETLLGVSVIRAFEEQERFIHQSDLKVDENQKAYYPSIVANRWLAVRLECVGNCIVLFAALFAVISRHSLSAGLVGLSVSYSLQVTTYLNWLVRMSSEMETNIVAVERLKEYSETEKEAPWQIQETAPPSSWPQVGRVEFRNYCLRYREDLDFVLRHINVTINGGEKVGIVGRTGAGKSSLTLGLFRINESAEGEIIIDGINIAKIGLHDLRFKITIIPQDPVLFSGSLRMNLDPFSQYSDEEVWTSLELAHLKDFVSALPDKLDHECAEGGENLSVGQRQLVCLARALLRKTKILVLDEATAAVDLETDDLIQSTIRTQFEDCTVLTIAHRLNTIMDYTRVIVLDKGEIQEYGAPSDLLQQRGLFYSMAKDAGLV

On to `O=c1cc(-c2ccc(OCCOCCN(CCOCCOc3ccc(-c4cc(=O)c5ccccc5o4)cc3)Cc3ccccc3)cc2)oc2ccccc12`, for which the pEC50 in [1] is 6.76; in data set [4] it was 6.88; in [11], 7.05; in [14] it was 7.02; in data set [17] it was 6.83; in data set [18] it was 6.75. For the same compound, the pIC50 in data set [2] was under 4.12; in data set [3], under 4.20; in data set [5], 4.07. Also, the values for the fold change (FC) in data set [6] and in data set [16] were 2.1 and 1.7, respectively. Also, the Ratio came out at 139 in [7], 58.9 in [12], 3.8 in [13] and 2.1 in [20]. In addition, the results for the pKi in [8] and in [15] were 6.55 and 6.47, respectively. Moreover, the fold induction at 200 µM in data set [9] came to 2.7. In addition, the MIC in data set [10] was determined as 0.5 µM (≈ 0.362 µg/mL). For the same compound, the “inhibition (INH)” value in data set [10] is “Dose-dependent effect”. The selectivity ratio in data set [19] turned out to be 574.

For orientation: pEC50 means the negative decadic logarithm of the EC50, by convention in mol/L. The term pIC50 denotes −log10 of the IC50, conventionally taken in molar units. Low values mean a large IC50, high ones a small IC50. The term pKi denotes the Ki on a negative log10 scale, so that one unit is a factor of ten.
